Active and inactive are the calls of the source. The rule behind the calls is not given here. Residues, ends and D or L forms follow the SMILES beside them. *: point of attachment. NHBn = c1ccc(CN*)cc1

The values below come from ChEMBL document CHEMBL1800022, “Structure-activity relationships of a series of analogues of the RFamide-related peptide 26RFa” (J Med Chem, 2011).

For assay [1], the target named is T1, Pyroglutamylated RF-amide peptide receptor (Homo sapiens) (UniProt Q96P65).
T1 sequence (whole entry): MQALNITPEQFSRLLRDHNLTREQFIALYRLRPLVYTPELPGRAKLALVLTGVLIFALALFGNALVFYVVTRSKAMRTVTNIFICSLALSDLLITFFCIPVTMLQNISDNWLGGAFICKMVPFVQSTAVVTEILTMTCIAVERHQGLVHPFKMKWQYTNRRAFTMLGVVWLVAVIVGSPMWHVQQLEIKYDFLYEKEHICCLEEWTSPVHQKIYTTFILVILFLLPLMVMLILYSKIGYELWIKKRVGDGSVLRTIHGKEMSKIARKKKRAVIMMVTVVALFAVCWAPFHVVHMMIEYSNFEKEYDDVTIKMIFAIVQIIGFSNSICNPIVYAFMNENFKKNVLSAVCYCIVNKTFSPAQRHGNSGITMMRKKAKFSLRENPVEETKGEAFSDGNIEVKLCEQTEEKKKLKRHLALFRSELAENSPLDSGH
Put plainly: Antagonist activity at DYKDDDDK-flagged human GPR103 receptor expressed in CHO-K1 cells co-expressing G-protein alpha16 assessed as inhibition of 26RFa-induced calcium mobilization after 2 mins by fluorometric analysis. The format is functional, cell-based. The method in brief: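 Same Gα16/flag-hGPR103 CHO-K1 cells, Fluo-4AM loading and HBSS/probenecid/HEPES buffer. Triplicates; IC50 reported as mean ± SEM of at least three experiments.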

Assay [2] deals with T1, Pyroglutamylated RF-amide peptide receptor (Homo sapiens). Put plainly: Agonist activity at DYKDDDDK-flagged human GPR103 receptor expressed in CHO-K1 cells co-expressing G-protein alpha16 assessed as stimulation of calcium mobilization at 10' -12 to 10^-5 M after 2 mins by fluorometric analysis. Type of assay: functional, cell-based. The method, boiled down:
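CHO-K1 cells stably expressing Gα16 and C-terminally flag-tagged human GPR103 (Geneticin-selected), plated at 40 000 cells/well 24 h before assay. Loaded with 2 μM Fluo-4AM for 1 h, washed, then 30 min in HBSS with 2.5 mM probenecid and 5 mM HEPES. Peptides added at 10^-12 to 10^-5 M final and fluorescence read for 2 min. Triplicates; EC50 from sigmoidal variable-slope fit, at least three experiments.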
A general note: A change in cytosolic calcium serves as a functional read-out for many receptors and channels.

For the compound `C[C@H](NC(=O)[C@H](Cc1ccccc1)NC(=O)[C@H](CO)NC(=O)[C@H](Cc1ccccc1)NC(=O)CNC(=O)CN)C(=O)N[C@@H](Cc1ccccc1)C(N)=O` (H-GGFSFAF-NH2), the inhibition entry in assay [1] was “inactive”. Besides, the outcome in assay [2] was inactive.
As to `N=C(N)NCCC[C@H](NC(=O)[C@H](Cc1ccccc1)NC(=O)[C@H](CO)NC(=O)[C@H](Cc1ccccc1)NC(=O)CNC(=O)CN)C(=O)NCc1ccccc1` (H-GGFSFR-NHBn), the inhibition entry in assay [1] was “inactive”. For the same compound, in assay [2], the result was inactive.
In the case of `C[C@H](NC(=O)[C@H](CCCNC(=N)N)NC(=O)[C@H](Cc1ccccc1)NC(=O)[C@H](CO)NC(=O)[C@H](Cc1ccccc1)NC(=O)CNC(=O)CN)C(N)=O` (H-GGFSFRA-NH2), in assay [1], the inhibition result is “inactive”. For the same compound, the result in assay [2] was inactive.
Take `N=C(N)NCCC[C@H](NC(=O)[C@H](Cc1ccccc1)NC(=O)[C@H](CO)NC(=O)[C@H](Cc1ccccc1)NC(=O)CNC(=O)CN)C(=O)N[C@@H](Cc1ccccc1)C(=O)NCc1ccccc1` (H-GGFSFRF-NHBn): the inhibition entry in assay [1] is “inactive”. In assay [2], the outcome was inactive.
Take `CC(C)C[C@H](NC(=O)[C@H](CCC(=O)O)NC(=O)[C@H](CCC(=O)O)NC(=O)[C@H](C)NC(=O)[C@@H](N)CC(C)C)C(=O)N[C@@H](CC(N)=O)C(=O)NCC(=O)N[C@@H](Cc1ccc(O)cc1)C(=O)N[C@@H](CO)C(N)=O` (H-LAEELNGYS-NH2): the inhibition entry in assay [1] was “inactive”. The outcome in assay [2] was inactive.
Turning to `CC(C)C[C@H](NC(=O)[C@@H]1CCCN1)C(=O)NCC(=O)N[C@@H](CC(N)=O)C(=O)N[C@@H](CC(C)C)C(=O)N[C@@H](C)C(=O)N[C@@H](CCC(=O)O)C(=O)N[C@@H](CCC(=O)O)C(=O)N[C@@H](CC(C)C)C(=O)N[C@@H](CC(N)=O)C(=O)NCC(=O)N[C@@H](Cc1ccc(O)cc1)C(=O)N[C@@H](CO)C(=O)N[C@@H](CCCNC(=N)N)C(N)=O` (H-PLGNLAEELNGYSR-NH2), the inhibition entry in assay [1] was “inactive”. Also, the result in assay [2] was inactive.
Consider `CC(C)C[C@H](NC(=O)[C@H](CC(N)=O)NC(=O)CNC(=O)[C@H](CC(C)C)NC(=O)[C@@H]1CCCN1C(=O)CNC(=O)[C@H](CO)NC(=O)[C@@H](N)[C@@H](C)O)C(=O)N[C@@H](C)C(=O)N[C@@H](CCC(=O)O)C(=O)N[C@@H](CCC(=O)O)C(=O)N[C@@H](CC(C)C)C(=O)N[C@@H](CC(N)=O)C(=O)NCC(=O)N[C@@H](Cc1ccc(O)cc1)C(=O)N[C@@H](CO)C(N)=O` (H-TSGPLGNLAEELNGYS-NH2), for which, in assay [1], the inhibition entry was “inactive”. In assay [2], the result was inactive.
In the case of `CC(C)C[C@H](NC(=O)[C@H](CC(N)=O)NC(=O)CNC(=O)[C@H](CC(C)C)NC(=O)[C@@H]1CCCN1C(=O)CNC(=O)[C@H](CO)NC(=O)[C@@H](N)[C@@H](C)O)C(=O)N[C@@H](C)C(=O)N[C@@H](CCC(=O)O)C(=O)N[C@@H](CCC(=O)O)C(=O)N[C@@H](CC(C)C)C(=O)N[C@@H](CC(N)=O)C(=O)NCC(=O)N[C@@H](Cc1ccc(O)cc1)C(=O)N[C@@H](CO)C(=O)N[C@@H](CCCNC(=N)N)C(=O)N[C@@H](CCCCN)C(N)=O` (H-TSGPLGNLAEELNGYSRK-NH2), the inhibition result in assay [1] is “inactive”. The outcome in assay [2] was inactive.
